MrgX1 antagonist = antagonists of human MrgX1 receptor, primary screen, HEK293 cells, Fluo-4 calcium flux; Mas-related G-protein coupled receptor member X1 (Homo sapiens), Q96LB2; BAM8-22 antagonism; stronger effect = lower value; B-score at 10 µM; hit rate 1.3% among 310,000;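 active = calcium-response B-score plate-corrected more than 3 library SD below zero, starting fluorescence within 5 deviations, no agonist response on first addition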;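 also: peak minus trough fluorescence over baseline after final BAM8-22 challenge near maximal dose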
Target sequence (Q96LB2 whole entry, looked up): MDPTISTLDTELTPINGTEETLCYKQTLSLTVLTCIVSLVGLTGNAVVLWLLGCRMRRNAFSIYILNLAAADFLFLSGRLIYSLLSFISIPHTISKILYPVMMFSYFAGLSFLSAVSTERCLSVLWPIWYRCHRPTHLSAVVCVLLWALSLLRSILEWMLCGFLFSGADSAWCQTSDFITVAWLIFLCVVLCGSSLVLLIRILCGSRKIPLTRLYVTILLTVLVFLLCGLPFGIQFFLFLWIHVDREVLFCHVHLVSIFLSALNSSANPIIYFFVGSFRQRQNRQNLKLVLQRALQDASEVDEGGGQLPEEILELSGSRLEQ
MrgX1 allo act = positive allosteric modulators of MrgX1, primary screen, HEK293 cells, Fluo-4 calcium flux | B-score at 10 µM | FDSS; stronger effect = higher value | hit rate 0.63% among 310,000;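 active = plate-corrected calcium response at least 3 library SD above typical, normal starting fluorescence, not activating the receptor alone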;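 also: compound read alongside a low EC10 to EC30 dose of BAM8-22 agonist; peak minus trough fluorescence over baseline measured at the second addition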
RGS4 inh = RGS4 inhibitors, primary screen, cell-based, HEK293 M3R inducible RGS4, calcium flux; Fluo-4 calcium flux; stronger effect = higher value; triggered by carbachol at its EC20; B-score at 10 µM; hit rate 0.45% among 310,000; AID 463165, 2010;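 active = B-score, a plate-corrected calcium signal, over three deviations above library mean, with baseline fluorescence within five deviations of library mean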;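 also: RGS4 expression induced by doxycycline in cells with stable M3 receptor; B-score is computed from the integrated fluorescence ratio over baseline after carbachol; higher B-score means a larger calcium signal and so more RGS4 inhibition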
Target sequence (P49798 whole entry, looked up): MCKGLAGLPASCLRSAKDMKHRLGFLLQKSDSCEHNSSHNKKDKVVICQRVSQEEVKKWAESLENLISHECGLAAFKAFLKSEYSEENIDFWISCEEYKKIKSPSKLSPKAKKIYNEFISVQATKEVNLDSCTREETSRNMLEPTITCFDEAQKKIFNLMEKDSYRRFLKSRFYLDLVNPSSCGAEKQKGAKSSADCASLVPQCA
RGS4 pot = RGS4 potentiators or activators, primary screen, cell-based, HEK293 M3R inducible RGS4, calcium flux; hit rate 0.92% among 310,000; B-score at 10 µM; AID 463111, 2010; carbachol calcium flux Fluo4; stronger effect = lower value;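 active = B-score of the integrated calcium signal more than 4 SD below the library mean, with starting fluorescence not abnormally high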;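 also: negative B-score means reduced calcium response which marks RGS4 activation or potentiation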
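Material: M3R-expressing HEK293 line, RGS4 induced by doxycycline | Schedule: Overnight RGS4 induction, 30 min dye load 37 °C, 20 min compound RT | Measured by: Fluo4 fluorescence kinetic imaging of calcium | Read-out: Integrated calcium ratio converted to B score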
MrgX1 ag = agonists of human MrgX1 receptor, primary screen, HEK293 cells, Fluo-4 calcium flux. AID 588627, 2011. Fluo-4 calcium fluorescence, agonist mode; stronger effect = higher value. hit rate 0.44% among 310,000. Mas-related G-protein coupled receptor member X1 (Homo sapiens), Q96LB2. B-score at 10 µM;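 active = calcium response B-score plate-corrected fluorescence ratio at least 3 library SD, with starting fluorescence B-score inside 5 SD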
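Material: MrgX1-expressing HEK293 cells; input: 15,000 cells per well; doses: test compound given as first of three sequential additions; schedule: overnight plating before 1 h dye loading; technique: Fluo-4 NW calcium-flux fluorescence, kinetic read; evaluation: baseline-normalised fluorescence change ratio, B-scored; control set: plate-wise positive and negative controls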
MrgX1 antag conf = MrgX1 receptor antagonists, duplicate retest, confirmation, HEK293 cells, Fluo-4 calcium flux; shares compounds with MrgX1 antagonist; BAM8-22 calcium flux; stronger effect = lower value; remaining BAM8-22 calcium response % of control (stronger effect = lower value), % at 10 µM; hit rate 19% among 2,300;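 active = remaining agonist calcium response no higher than 100% minus 3 SD of agonist-only control wells, with starting fluorescence near control levels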;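 also: agonist BAM8-22 given at a near maximal EC90 to ECmax level; peak minus minimum fluorescence divided by baseline after agonist addition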
HEK293 Ca flux = nonspecific calcium signal in parental HEK293, confirmation, counter-screen for MrgX1 antagonist project, parental HEK293 cells, Fluo-4 calcium flux | hit rate 2% among 4,000 | shares compounds with MrgX1 antagonist | fluorescence ratio F(max-min)/F0 at 10 µM | Fluo-4 calcium fluorescence, FDSS;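 active = duplicate-averaged calcium fluorescence ratio at least three times the standard deviation of buffer wells, a nonspecific response in parental cells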
HEK293 Ca counter = calcium response in parental HEK293 cells, primary screen, counter-screen for MrgX1 allosteric activator project, cell-based, Fluo-4 calcium flux, duplicate | shares compounds with MrgX1 antagonist | Fluo-4 fluorescence ratio; stronger effect = higher value | fluorescence ratio F(max-min)/F0 at 10 µM | hit rate 0.4% among 4,000;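 active = calcium fluorescence ratio, averaged over duplicates, at least 3 SD of the buffer-well ratio, meaning a nonspecific response in receptor-free cells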;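 also: untransfected parental HEK293 lacking MrgX1 used as counterscreen for MrgX1 allosteric activators; fluorescence change taken during the second addition on a kinetic imager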
HEK293 Ca cntr2 = calcium response in parental HEK293 cells, primary screen, counter-screen for MrgX1 agonist project, cell-based, Fluo-4 calcium flux, duplicate, agonist mode; Fluo-4 calcium fluorescence (FDSS); stronger effect = higher value; hit rate 8.7% among 4,000; shares compounds with MrgX1 antagonist; fluorescence ratio F(max-min)/F0 at 10 µM; AID 624115, 2012;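 active = calcium fluorescence ratio at least three times the spread of buffer wells, meaning a non-specific response in parental cells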
Large screens that a line does not name were inactive (follow-up assays come after a bar, where shown). A selection: hits, their analogues and other compounds. The true share with any hit is near 3.5%.

O=C(CSCc1nc2ccccc2[nH]1)Nc1ccc2ccccc2c1	MrgX1 antagonist -4.91 | MrgX1 antag conf inactive | HEK293 Ca flux inactive | HEK293 Ca counter inactive | HEK293 Ca cntr2 inactive
CCc1cc(C(=O)N2CCCC(N3CCN(c4cccc(C(F)(F)F)c4)CC3)C2)n(C)n1 (centres undefined)	none
CCC1(O)CC(C(=O)OC)=NN1C(=O)c1ccccc1 (centres undefined)	none
OC(CNCc1ccc(F)cc1)(c1ccc(F)cc1)c1ccc(F)cc1	none
OCCNc1nc(Nc2ccc(Br)cc2)nc2ccccc12	MrgX1 antagonist -6.87 | MrgX1 antag conf 73.5% | HEK293 Ca flux inactive | HEK293 Ca counter inactive | HEK293 Ca cntr2 inactive
C=CCOc1cccc(C(=O)N(C)C2CCCN(Cc3ccccc3F)C2)c1 (centres undefined)	none
COc1cccc(CNC2CCCCCCC2)c1OC	none
O=C(O)c1ccccc1NS(=O)(=O)c1cccc(-n2sc3ccccc3c2=O)c1	MrgX1 antagonist -6.27 | MrgX1 antag conf 43.7% | HEK293 Ca flux inactive | HEK293 Ca counter inactive | HEK293 Ca cntr2 inactive
Cc1ccc(C(=O)NCc2ccco2)cc1S(=O)(=O)N1CCCCC1	MrgX1 antagonist -6.7 | MrgX1 antag conf inactive | HEK293 Ca flux inactive | HEK293 Ca counter inactive | HEK293 Ca cntr2 inactive
Brc1cc(Cc2nnc(-c3ccccc3)o2)c(Br)s1	none
COc1ccc(/C=C(\C#N)C(=O)NCC(c2ccc(F)cc2)N2CCOCC2)cc1 (centres undefined)	none
CCNc1ccc(Br)cc(C(=O)/C=C/c2ccc(Cl)cc2)c1=O	none
COc1cc(/C=C2/C(=N)N3N=C(C)SC3=NC2=O)ccc1OS(=O)(=O)c1ccc(C)cc1	none
Cc1cc(NC(=O)CSc2nc(=O)n3cc(Cl)ccc3n2)no1	MrgX1 antagonist -8.2 | MrgX1 antag conf 73% | HEK293 Ca flux inactive | HEK293 Ca counter inactive | HEK293 Ca cntr2 inactive
c1ccc(Nc2nc(NCC3CCCO3)c3ccccc3n2)cc1 (centres undefined)	MrgX1 antagonist -5.09 | MrgX1 antag conf 38.4% | HEK293 Ca flux inactive | HEK293 Ca counter inactive | HEK293 Ca cntr2 inactive
CCNC(=S)NNC(=O)C(c1ccccc1)c1ccccc1	none
CSc1ccc(CCNC(=O)c2cc(-c3ccccc3)c(N3CCOCC3)s2)cc1	none
COc1ccc(C(=O)NC2CC2)cc1OC1CCN(Cc2ccc(F)cc2F)CC1	MrgX1 antagonist -5.6 | MrgX1 antag conf inactive | HEK293 Ca flux inactive | HEK293 Ca counter inactive | HEK293 Ca cntr2 inactive
CCOC(=O)c1cccc(C(=O)Nc2nc3ccc(OC)cc3s2)n1	MrgX1 antagonist -5 | MrgX1 antag conf inactive | HEK293 Ca flux inactive | HEK293 Ca counter inactive | HEK293 Ca cntr2 inactive
O=C(Cc1c[nH]c2ccccc12)N/N=C/c1ccccc1O	none
CSc1cccc(CN2CCN(Cc3ccccc3)C(CCO)C2)c1 (centres undefined)	MrgX1 antagonist -5.16 | MrgX1 antag conf 82.9% | HEK293 Ca flux inactive | HEK293 Ca counter inactive | HEK293 Ca cntr2 inactive
CC(C)Cc1cc(C(=O)N(C)C2CCCN(Cc3ccccc3F)C2)n(C)n1 (centres undefined)	none
Cc1ccc(S(=O)(=O)N2CCN(C(=O)c3sccc3-c3ccccc3)CC2)cc1	MrgX1 antagonist -5.4 | MrgX1 antag conf inactive | HEK293 Ca flux inactive | HEK293 Ca counter inactive | HEK293 Ca cntr2 inactive
CC(C)c1ccc(/C=C/c2[nH]c(=O)[nH]c(=O)c2[N+](=O)[O-])cc1	none
CCC(=O)Nc1ccc(NC(=S)Nc2ccccc2)cc1	MrgX1 antagonist -4.76 | MrgX1 antag conf inactive | HEK293 Ca flux inactive | HEK293 Ca counter inactive | HEK293 Ca cntr2 inactive
COc1ncnc2sc(-c3ccccc3)cc12	none
Cc1ccc(CN2C(=O)[C@H]3Cc4c([nH]c5ccccc45)C(C)(C)N3C2=O)cc1	none
CCn1c(SCC(=O)c2ccc(Br)cc2)nnc1C(C)NC(=O)Cc1ccc(OC)cc1 (centres undefined)	none
Cc1ccc(Cc2cnc(N3C(=N)SC(c4ccccc4)C3=O)s2)cc1 (centres undefined)	MrgX1 antagonist -5.2 | MrgX1 antag conf inactive | HEK293 Ca flux inactive | HEK293 Ca counter inactive | HEK293 Ca cntr2 inactive
Cc1ccc(S(=O)(=O)NCCC(=O)NCc2ccco2)cc1	MrgX1 antagonist -4.6 | MrgX1 antag conf inactive | HEK293 Ca flux inactive | HEK293 Ca counter inactive | HEK293 Ca cntr2 inactive
Cc1ccc2nc(-c3ccc(NC(=O)CSc4ccccc4)cc3)[nH]c2c1	MrgX1 antagonist -5.26 | MrgX1 antag conf inactive | HEK293 Ca flux inactive | HEK293 Ca counter inactive | HEK293 Ca cntr2 inactive
COc1ccccc1CNC(=O)C1CCC1	MrgX1 antagonist -7.9 | MrgX1 antag conf 82.1% | HEK293 Ca flux inactive | HEK293 Ca counter inactive | HEK293 Ca cntr2 inactive
CC(C)(C)c1ccc(OCC(=O)NNC(=O)CCc2ccccc2)cc1	none
COc1ccc(-n2c(CNC(=O)c3cccs3)n[nH]c2=S)cc1	MrgX1 antagonist -4.8 | MrgX1 antag conf inactive | HEK293 Ca flux inactive | HEK293 Ca counter inactive | HEK293 Ca cntr2 inactive
O=C(Nc1ccc(Cl)c(Cl)c1)c1cccnc1	none
Cc1ccc(Cc2nc(-c3cccnc3)no2)cc1	MrgX1 antagonist -4.79 | MrgX1 antag conf inactive | HEK293 Ca flux inactive | HEK293 Ca counter inactive | HEK293 Ca cntr2 inactive
Cc1cc(C(=O)N2CC=C(c3ccccc3)CC2)c2ccccc2n1	MrgX1 antagonist -4.72 | MrgX1 antag conf inactive | HEK293 Ca flux inactive | HEK293 Ca counter inactive | HEK293 Ca cntr2 inactive
Cc1ccc(S(=O)(=O)c2nc(S(C)(=O)=O)sc2N2CC(C)OC(C)C2)cc1 (centres undefined)	none
COc1ccc(-n2nc(C(=O)NCC(=O)NCCC3=CCCCC3)c3ccccc3c2=O)cc1OC	none

Bioassay records as filed in PubChem BioAssay.
